To fix the notation:
B1: tRNA (parent)
chain: GUUCCGUUGGCGUAAUGGUAACGCGUCUCCCUCCUAAGGAGAAGACUGCGGGUUCGAGUCCCGUACGGAACG

Among the data in the RNAGym collection of RNA variant scans (doi:10.1126/science.aae0568) are yeast fitness values, retold here.

Fewer inactive variants are shown than the library holds.

The variants in the data set derive from B1. The data set can be described thus: yeast fitness relative to wild type (ratio to wild type); higher = fitter; tRNA-Arg(CCU), competitive growth, 37 C, YPD. In outline:
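Genotype frequency changes were the basis for Darwinian fitness relative to wild type. The frequencies came from 100-nucleotide paired-end sequencing of gene amplicons from the start population and each end population of pooled yeast strains with tRNA-Arg(CCU) gene variants at the native locus. Competition ran in YPD at 37°C for 24 hours in six replicates, genotypes needed ≥ 100 starting reads, and estimates < 0.5 were set to 0.5.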
As for GUUCCGUUGGUGUAAUGGUAACGCGUCUCCCUGCUAAGGAGAAGACUGCGGGUUCGAGUCUCGUACGGAACG, the yeast fitness was at most 0.5.

With GUUCCGUUGGCGUAAUGGUAACGCGUUCCCCUCCUAAGGAGAAGACUGCGGGUUCGAGUCCCGUACGGAACG, the yeast fitness came to 0.903.

As to GUUCCGUUGGCGUAAUGGUAACGCGUCUCCCUCCUGAGGAGCUGAAUGCGGGUUCGAGUCCCGUACGGAACG, the yeast fitness was 0.861.

Take GUUCCGUUGGCGUAAUGGUAACGCGUCUCCCUCCCAAGGAGAAGACUGCGGGUUCGAGUCCCGUACGGAUCG: the yeast fitness worked out at 0.812.

With GUUCCGUUGGGGUUAUGGUAACGCGUCUCCCUCCUAAGGAGUAGACUGCGGGUUCGAGUCCCGUACGGAACG, the yeast fitness turned out to be 0.638.

As for GUUCCGUUGGCGUAAUGGUAACGCGUCUCCGUCCUUAGGAAAAGCCUGCGGGUUCGAGUCCCGUACGGAACG, the yeast fitness is at most 0.5.

With GUUCCGUUGGCGUAAAGGUAACGCGUCUCGCUCCUAAGGAGAAGACUGCGGGUUCGAGUCCCGUACGGAACG, the yeast fitness amounted to 0.567.

In the case of GUUCCGUUGGCGUAAUGGUAACGUGUCUACCACCUAAGGAGAAGAGUGCGGGUUCGAGUCCCGUACGGAUCG, the yeast fitness was at most 0.5.

As for GUUCCGUUGGCGGAAUGGUAACGCGUCUCCCUCCUAAGGAGAAGAUUGCGGGUUCGAGUCCCGUACGGAACG, the yeast fitness was 0.895.

Regarding GUUCCAUUGGCGUAAUGGUAAUGCGUCUCCCUCCUAAGGAGAAGACUGCGGGUUCGAGUCCCGUACGGAACG, the yeast fitness was determined as 0.757.

Take GUUGCGUUAGCGUAAUGCUAACGCGUCUCCUUCCUAAGGAGAAGACUGCGGGUUAGAGUCCCGUCCGGAACG: the yeast fitness was at most 0.5.

Turning to GUUUCGUUGGCGUAAUGGUAACGGGUCUCCCUCCUAAGGAGAAGACUGCGGGUUGGAGUCCCGAACGGAACG, the yeast fitness is at most 0.5.

For the variant GUUCGGUUGGCGUUAUGGUAACGCAUCUCCCUCCUAAGGAGAAGACUCCGGGUUCGAGUCAUGUACGGAACG, the yeast fitness is at most 0.5.

Consider GUUCUGUUGGCGUAGUGGUAAGGCGUCUCCCUCCUAAGGAAAAGUCAGCGGGUUCGAGUCCUGUACGGAACG, for which the yeast fitness was at most 0.5.

GUUCCGUUGGCGUAAUGGUAACGAGUCUCCCUCCUCAGGGGAAGACUGCGGGUUCGAGUCCCGUACGGAACG: the yeast fitness turned out to be 0.789.

On to GUUCCGUUGGCGUAAUGGUAAUGCGUCUCCCUCCUAAGGAGAAGCCUGCAGGUUCGAGUCCCGUACGGAACG, for which the yeast fitness was found to be 0.698.

Regarding GUUCCGUUGGAGUAAUGGUCACGCGUCUUCCUCCUAAGGAGAAGACCGCGGGUUCGAGUCCCGUACGGAUCG, the yeast fitness was at most 0.5.

For the variant GUUCCGUUGGCGUAAUGGUAACGCGACUCCCUCCAAAGGAGAAGACUCCGGGUUCGAGUCCCGUACGGAACG, the yeast fitness is at most 0.5.

With GUUCCGUUGGCGUAAUGGUAACGCGUCUCCCUCCUAAGGAGAAAACUGUGGGUUCGAGUCCCGUACGGAACG, the yeast fitness came to 1.04.

With GUUCCGUUGGCCUAAUGGUAACGCGUCUCCCUCCUAAGAAGAAGACUGCGGGUUCGAGUCCCGUACGGAACG, the yeast fitness was 0.75.

With GUUCCGUUAGCGUAAUGGUAGCGCGUCUGCCUCGUAAGGAGAAGACUGCGGGUUCGAGUCCCGUACGGAACG, the yeast fitness was at most 0.5.

For the variant GUUCCGUUGGCGCAAUGGUAACGCGUCUCCCUCCUAAGGAGAAGACUGCGGGUUCGAGUCCCAUACGGAACG, the yeast fitness worked out at 0.937.

On to GUUCCGUUGGUGUAAUGGUAACGCGUCUCCCUCCUAAGGAGAACACUGCGGGUUCGAGUCCCGUACAGAACG, for which the yeast fitness came out at 0.638.

As to GUUCCGUUGGCGUAAUGGAAACGCGUCUCCCUCUUAAGGAGUAGACUGCGGGUUCGAGUCCCGUACGGAACG, the yeast fitness was determined as 0.543.

Regarding GUUCCGUUGGCGUAAUGGUAACGUGUCUCCCUCCAAAGGGGAAGACUGCGGGUUCGAGUCCCGUACGGAACG, the yeast fitness came out at 0.576.

In the case of GUUCCGUUGGCGUCAUGGUAACGCCUCUCCCUCCUAAGGAGAAGACAGCGGGUUCGAGUCCCGUACGGAACG, the yeast fitness was 0.608.

In the case of GUUCCGUUGGCGUAAUGGUAACGCGUCUCCCCCCUAAGGAGAAGACUGUGGGUUCGCGUCCCGUACGGAACG, the yeast fitness was determined as 0.654.

Consider GUUCAGUUGGCGUAAUGGUAACGCGUCUCUCUCCUAAGGAGAAGACUGCGGGUUCGAGUCCGGUACGAAACG, for which the yeast fitness is at most 0.5.

Take GUUCCGUUGGCGUAAUGGUAACGCGUUUCCCUCCUAAGGAGAAGACUGAGGGUUCGAGUCCCGCACGGAACG: the yeast fitness turned out to be 0.756.

Consider GUUCCGUUGGCGUAAUGGUAACGCGUCUCCCUCCUAAGGAGGAGGCUGCGGGUUCGAGUCCCGUUCGGAACG, for which the yeast fitness was found to be 0.635.

Turning to GUUCUGUUGGCGUAAUGGUAACGCGUCUCCCUCCUAAGGAGAUGACUGUGGGUUCGAGUCGCGUACGGAACG, the yeast fitness amounted to 0.532.

Take GUUCCGUUGGCGUAAUGGUAACGCGUCACUCUCCUAAGGAGAAGACUGCGGGUUCGAGUCCCGUAUGGAACG: the yeast fitness is at most 0.5.

Consider GUUUCGUUGGCGUCAUGGUAACGCGUCUUCCUCCUAAGGAGAAGACUGCGGGUUCGAGUCCCGUGCGGAACG, for which the yeast fitness came out at 0.765.

Consider GUUCCGUUGGCGUAAUGGUAACGCGUCUCCCUCCUAUGGAGAAGACUGCGGGUUCGAGUCCCGUUGGGAACG, for which the yeast fitness was at most 0.5.

With GUUCCGUUGGCGUAAUGGUAACGCGUAUCCCUCCUAAGGAGAACACUGCGAGUUCGAGUCCCGUACGGAACG, the yeast fitness is at most 0.5.

GUUCUGUUGGGGUAAUGGUAACGUGUCUCCCUCCUAAGGAGCAGACUGCGGGUUCGAGUCCCGUACAGAACG: the yeast fitness is at most 0.5.

With GUUCCGUUGGCGUAAUGGUAACGUGUCUCCCUCUUAAGGAGAAGAAUGCGGGUUCGAGUCCCGUACGGAACG, the yeast fitness was at most 0.5.

With GUUGCGUUGGCGUAAUGGUAACGCGUCUCCCUCCUAAGGAGAAGACUGCGGGUUCGAGUCCCGUACAGAGCG, the yeast fitness amounted to 0.665.
